# Compound activity from PubChem.
# Most compounds without a hit are left out; they make up all but 3% or so of the library.
# SIRT5 inh: inhibitors of human sirtuin-5 desuccinylase. Purified SirT5, succinyl-peptide AMC, trypsin-coupled fluorescence. AID 652115. inhibition, % at 15 µM. Q9NXA8. 1.1% of 330,000 active; in the data active = inhibition above about 15%; inconclusive = no clear call, values can overlap the other calls
# Target sequence (Q9NXA8 whole entry, looked up): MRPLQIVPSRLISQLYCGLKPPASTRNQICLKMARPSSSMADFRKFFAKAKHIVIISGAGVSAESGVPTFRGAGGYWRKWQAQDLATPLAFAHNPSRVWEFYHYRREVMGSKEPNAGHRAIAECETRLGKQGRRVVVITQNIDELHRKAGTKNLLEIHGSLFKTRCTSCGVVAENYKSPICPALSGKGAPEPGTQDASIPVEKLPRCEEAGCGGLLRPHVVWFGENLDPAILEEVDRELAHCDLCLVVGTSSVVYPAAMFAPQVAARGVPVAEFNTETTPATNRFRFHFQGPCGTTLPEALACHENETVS
# Statin myotox sup: suppressors of simvastatin-induced myotoxicity in C2C12 myotubes | AID 602340 | 0.78% of 330,000 active | ATP luminescence, 48 h; scaled: DMSO 0, geranylgeraniol control 100 | rescue of ATP level, % at 7.49 µM;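 active = mean ATP rescue above about 67%, or every replicate alone reaching that limit, limit read from the data, passing the limit was not always enough; inconclusive = no clear call, values can overlap the other calls; inactive = mean under the limit and some replicate under it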;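 note: myotubes were challenged with 10 µM simvastatin during compound exposure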
# S100A4 inh HTS: S100A4-myosin IIA interaction inhibition; P26447; S100A4/TAMRA-MyoIIA peptide fluorescence polarization; inhibition, % at 10.7 µM; 0.14% of 360,000 active;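 active = mean inhibition of at least 70% across replicates, with every replicate also reaching that level; inconclusive = mean inhibition reaches 70% but some replicates fall short; inactive = mean inhibition below 70%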
# Target sequence (P26447 whole entry, looked up): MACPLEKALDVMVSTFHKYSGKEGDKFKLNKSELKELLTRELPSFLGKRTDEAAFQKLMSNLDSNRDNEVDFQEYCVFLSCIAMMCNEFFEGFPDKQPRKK
#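 Compound dosing: one dose per compound; test system: human S100A4 monomer with TAMRA-labelled myosin IIA peptide; probe or stimulus: TAMRA-labelled myosin IIA heavy-chain peptide probe, 5 nM; medium: HEPES buffer with Ca2+, pH 7.2; schedule: 5 min incubation before reading; benchmarks: neutral control DMSO, positive control TFP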
# Cneo AK release: Cryptococcus neoformans lysis via adenylate kinase release | lysis activity, % at 15 µM | 0.2% of 360,000 active | C. neoformans lysis, adenylate kinase release luminescence, 4 h; normalised: neutral wells 0, clomiphene wells 100;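 active = mean lysis activity across replicates of at least 80%, whatever share of replicates individually reach that level; inactive = mean lysis activity below 80%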
#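 Material: C. neoformans cells; Schedule: 4 h static compound exposure, 37 °C, read 1 h post-reagent; Measured by: adenylate kinase release luminescence; Read-out: signal increase indicating cell lysis; Controls: Clomiphene as positive lysis control.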
# Ecoli rRNA inh: inhibits bacterial ribosomal RNA function over humanized ribosomes | E. coli WT GFP vs humanized-ribosome RFP mutants, fluorescence, 24 h; hits give low values; DMSO median 0, no signal -100 | GFP signal change (wild-type ribosome), % (test concentration not listed) | 1.6% of 350,000 active | AID 720706;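 active = significant combined selectivity score with lowered wild-type GFP, culture density cut under 30%, mutant RFP and density less affected; inactive = any of these conditions unmet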
# PGC1a acetyl inh: lowers PGC1a acetylation signal in U2OS cells; AlphaScreen anti-acetyl-lysine; with virally co-expressed GCN5 acetyltransferase; inhibition, % at 15.6 µM; 0.17% of 350,000 active;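 active = every replicate shows inhibition of at least 40%; inconclusive = mean inhibition at least 40% but some replicate below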;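 note: 0% = neutral control wells and 100% = positive control wells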
# HepG2 cytotox: cytotoxic compounds in HepG2 cells; shares compounds with Ecoli rRNA inh; HepG2 viability, ATP luminescence, 72 h; activity change, negative = cytotoxicity, unspecified at 26 µM; 30 tested, under 10 active;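 active = compounds whose fitted half-maximal signal-loss concentration is at most twice their highest valid dose; inconclusive = flat curve with 30 to 70% signal loss, or poor fit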
# AID977621: wild-type E. coli growth inhibition versus H69 humanized strain – H69 mutant RFP, wild-type GFP, cherry-pick, dose response; shares compounds with Ecoli rRNA inh; fluorescence, 24 h; activity change, negative = inhibition at 50 µM; 1,900 tested, under 10 active; AID 977621;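 active = Wild-type ribosome reporter drop at least double the humanized mutant ribosome reporter drop, growth loss under a set limit; inconclusive = no clear call, values can overlap the other calls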;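 note: wild-type GFP and H69 mutant RFP strains grown together 50/50 in each well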
# AID977628: E. coli growth inhibition, wild-type GFP versus h24 humanized RFP strain, dose response, h24 mutant RFP vs wild-type GFP, cherry-pick. E. coli WT GFP strain growth, fluorescence, 24 h. shares compounds with Ecoli rRNA inh. 1,900 tested, under 10 active. activity change, negative = inhibition at 50 µM;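 active = compound lowering the normal-ribosome reporter at least twice as much as the humanized-ribosome reporter, growth loss under a set limit; inconclusive = no clear call, values can overlap the other calls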;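 note: wild-type GFP and h24 humanized RFP strains co-cultured 1 to 1 per well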
# An asterisk follows results filed as active; ? = inconclusive; . = not tested or not shown.
SMILES,SIRT5 inh,Statin myotox sup,S100A4 inh HTS,Cneo AK release,Ecoli rRNA inh,PGC1a acetyl inh,AID977621,AID977628,others
Cc1cc(C)cc(NS(=O)(=O)c2cc(C(=O)NCc3ccccn3)ccc2Cl)c1,.,-6.1,3.8,7.8,-20.0*,.,-3.18,-8.03,
Cc1noc(C)c1S(=O)(=O)N(C)C[C@@H]1Oc2c(NC(=O)C3CC3)cccc2C(=O)N([C@@H](C)CO)C[C@@H]1C,3.2,-28.8,-0.3,1.3,1.3,-4.1,.,.,
C=CC[C@@H](CC(=O)OC(C)(C)C)C(=O)OC[C@H]1CCCN1C(=O)[C@@H](CC=C)CC(=O)N[C@H](CO)Cc1ccccc1,4.0,11.4,-2.9,1.6,-4.9,.,.,.,
COc1ccc(C(=O)N/C(=C/c2cccs2)c2nc3ccccc3[nH]2)cc1OC,-1.4,.,-1.7,.,-8.4,.,.,.,
O=C(COc1ccc(Br)cc1)Nc1ccc(C(=O)Nc2ccccc2C(=O)O)cc1,1.0,1.8,11.0,-3.5,-27.5*,.,-2.82,-6.11,
CCC(=O)N(C[C@@H]1N[C@H](CO)[C@@H]1c1ccc(C#C[C@@H](C)O)cc1)C1CCCCC1,.,.,.,.,-0.1,.,.,.,
COC(=O)c1cc(S(=O)(=O)NCc2ccc3c(c2)OCO3)cn1C,-3.8,3.8,1.0,2.3,-13.0*,-6.0,-4.93,-6.89,
CC(C)NC(=O)N(C)C[C@H]1Oc2ccc(NS(C)(=O)=O)cc2C(=O)N([C@@H](C)CO)C[C@H]1C,3.3,16.7,3.8,37.3,-2.1,15.5,.,.,
COc1ccc(CN(C)C[C@@H]2OCCCC[C@H](C)Oc3ccc(NC(=O)Nc4ccc(F)cc4)cc3C(=O)N([C@H](C)CO)C[C@@H]2C)cc1,1.0,-335.5,5.5,1.7,-44.9,9.6,.,.,
COc1ccc(C(=O)Nc2cccc3ccccc23)cc1,-3.8,32.9,-5.9,1.0,-18.7*,.,-11.4,-12.5,
COC(=O)CSc1ncnc2c1cnn2Cc1ccccc1,.,0.2,.,-0.6,.,-1.3,.,.,
COC(=O)c1ccc(CCc2cc(O)c(Br)cc2O)cc1,.,.,0.6,.,-18.6*,.,-9.47,-3.46,
CSc1nc2nc3c(cc2c(=O)n1-c1ccccc1C)CCCC3,-1.4,.,-3.1,1.6,-29.5*,-4.7,-15.5,-10.9,
Cc1cc(CNC(=O)c2cc(-c3ccccc3)nc3ccccc23)nn1C,-1.8,.,-21.8,.,-23.9*,-2.5,-7.07,-14.4,
COc1ccc(CN2C[C@@H](C)[C@H](OC)CN(C)C(=O)c3ccc(NC(=O)C4CC4)cc3OC[C@H]2C)cc1,-2.6,18.4,3.0,-1.9,0.1,-15.6,.,.,
CCCc1nc2ccc(Br)cn2c1Cc1cccc(Cl)c1,-6.8,-19.2,-5.3,10.4,-21.9*,-3.2,-3.25,-3.33,
C[C@@H]1CN([C@@H](C)CO)C(=O)Cc2cc(NC(=O)CCCN(C)C)ccc2O[C@H]1CN(C)C(=O)Nc1ccc(F)cc1,3.8,5.6,9.1,-0.8,1.8,1.9,.,.,
C[C@@H]1CCCCO[C@H](CN(C)C(=O)CCCN(C)C)[C@H](C)CN([C@@H](C)CO)C(=O)c2cc(NC(=O)Nc3cccc4ccccc34)ccc2O1,5.3,.,?,2.9,-36.1*,-3.1,.,.,HepG2 cytotox=15.3
O=C(Nc1ccc(C(F)(F)F)cc1)C1CCN(c2cnccn2)CC1,1.2,-35.0,-4.1,5.8,-31.0*,2.4,-3.79,-2.58,
O=C(O)c1cc([N+](=O)[O-])ccc1NCc1ccccc1,2.7,.,-5.8,.,-25.1*,.,.,.,HepG2 cytotox=12.5
Cc1ccc(S(=O)(=O)NCC[C@@H]2CC[C@H](NC(=O)c3cccc(F)c3)[C@H](CO)O2)cc1,2.4,-4.6,1.0,21.5,-2.5,-0.8,.,.,
CCOC(=O)Nc1ccc(Oc2ccccc2)cc1,.,-7.1,.,-1.4,.,-9.9,.,.,
S=C(NCCc1ccccc1)NC1CCC(NC(=S)NCCc2ccccc2)CC1 (stereo not drawn),0.5,-13.2,-7.1,1.4,14.4,8.2,.,.,
Cc1ccc(-c2c[n+](CC(=O)OCc3ccccc3)c3n2CCC3)cc1,6.8,-2.9,3.1,-2.1,-14.4*,-5.4,-20.2,-8.44,
O=C(CC1C(=O)NCCN1CC1CCCCC1)NCc1ccc(F)cc1F (stereo not drawn),-1.4,1.0,4.5,.,-20.1*,5.8,10.4,?,
SMILES,SIRT5 inh,Statin myotox sup,S100A4 inh HTS,Cneo AK release,Ecoli rRNA inh,PGC1a acetyl inh,AID977621,AID977628,others
Cc1ccc(Cl)cc1N1CCN(C(=O)c2ccc3nc[nH]c3c2)CC1,0.5,-2.7,-1.7,.,-45.5*,.,-16.6,.,
COc1ccc(C2CC(=O)Oc3cc(C)cc(C)c32)cc1 (stereo not drawn),-3.2,-11.5,-4.6,1.2,-23.9*,9.1,3.89,-5.41,
Cc1ccc(S(=O)(=O)N[C@@H]2C=C[C@@H](CC(=O)NCCN3CCCCC3)O[C@@H]2CO)cc1,-2.2,6.5,10.2,4.4,1.9,7.5,.,.,
CC1C=Cc2ccccc2N1C(=O)c1ccccc1 (stereo not drawn),-5.2,-6.8,4.4,-1.8,-31.6*,-0.4,2.53,.,
O=C(CN1CCc2ccccc2C1)Nc1ccc(F)cc1F,-0.3,12.4,9.4,-0.2,-21.1*,-8.0,-20.6,?,
COc1ccccc1C#Cc1ccc2c(c1)[C@@H]1[C@@H](CCN1S(=O)(=O)c1cccc(C)c1)[C@H](CO)N2,8.5,.,-5.0,.,2.8,-11.6,.,.,
C[C@H](CO)N1C[C@H](C)[C@H](CN(C)C(=O)Nc2ccccc2)Oc2cc(C#CC3(O)CCCC3)ccc2S1(=O)=O,5.1,-33.5,1.5,-1.0,-4.8,6.0,.,.,
CC(=O)c1c(N2CCOCC2)nc2ccc(Cl)cc2c1-c1ccccc1,11.5,.,-2.8,.,-19.1*,.,0.093,.,
Cc1ccccc1Nc1c(-c2cccnc2)nc2ccc(Br)cn12,-2.4,19.9,-10.6,.,-24.9*,.,6.92,0.275,
O=C(Nc1nc2ccccc2n1CCN1CCOCC1)c1ccccc1,3.7,-10.6,-5.9,0.8,-16.5*,8.8,-31.7,-25.9,
COc1ccccc1Cc1c(-c2ccc(F)cc2)nc2ccc(Br)cn12,.,-24.8,-8.7,-0.4,-23.6*,-5.2,-12.6,-11.5,
CCC(=O)N1CC2(C1)[C@H](c1ccccc1)[C@@H](CO)N2CCC(F)(F)F,0.1,.,2.4,.,1.7,7.8,.,.,
Cc1ccc(NC(=O)c2ccc([N+](=O)[O-])s2)cc1S(=O)(=O)N1CCOCC1,-6.2,29.0,-2.8,-0.7,-40.0*,-33.3,?,-11.6,
COc1ccc(CN(C)C[C@@H]2Oc3c(NS(=O)(=O)c4ccc(C)cc4)cccc3C(=O)N([C@@H](C)CO)C[C@@H]2C)cc1,-2.6,13.9,-4.8,-0.4,3.1,-0.9,.,.,
O=S(=O)(NC1CC1)c1ccc(S(=O)(=O)N2CCc3ccccc32)cc1,.,1.3,-1.9,-1.2,-19.9*,-22.6,-1.52,.,
NC(=O)C1CCN(c2cc(N3CCOCC3)ccc2[N+](=O)[O-])CC1,2.7,2.5,25.7,1.8,9.8,.,.,.,
